Series [1] concerns the target T1, Serine/threonine-protein kinase PAK 4 (Homo sapiens, UniProt O96013). As to conditions: 0.1 uM.
The target in series [2] is Mitogen-activated protein kinase kinase kinase 14 (Homo sapiens) (UniProt Q99558). The experiment in a line: Inhibition of NIK (unknown origin) at 1 uM.
For series [3], the target named is T1, Serine/threonine-protein kinase PAK 4. Briefly: Inhibition of PAK4 (unknown origin).
A short description of series [4]: Cytotoxicity against human MDA-MB-436 cells assessed as reduction in cell viability at 10 uM after 24 to 48 hrs by Celltiter-glo luminescence assay. The format is functional. In a few lines: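 Cells sparsely plated in 96-well plates and allowed to adhere, then given DMSO or compound (0.1, 1, 10, 50 μM) for 24 and 48 h. Metabolically active cells quantified by CellTiter-Glo luminescence. MDA-MB-436 grown in DMEM/10% FBS; MCF10A PIK3CA (one endogenous H1047R allele) in DMEM/F12 with 5% horse serum, insulin, hydrocortisone.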
For orientation: In ATP-based viability assays light output follows the ATP content of the culture.

Series [5] has as its system MDA-MB-436. The experiment in a line: Antiinvasive activity against human MDA-MB-436 cells assessed as reduction of wound density after 80 hrs by matrigel assay. It counts as functional, cell-based.
Series [6] has as its target Serine/threonine-protein kinase PAK 3 (Homo sapiens, UniProt O75914). Briefly: Inhibition of PAK3 (unknown origin).
Series [7] is described as follows: Antimigratory activity in human MCF10A cells harboring PIK3CA H1047R mutant assessed as reduced wound density at >10 uM after 20 hrs by wound healing assay. The format is functional, MCF-10A. Details: scale not given: the % may be the effect or the level left. In a few lines:
(§1)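 Monolayer of 40 000 cells per well, grown overnight, scratched with WoundMaker, washed twice with warm medium, then given medium with DMSO or compound (0.1, 1, 10, 50 μM). Relative wound density from phase-contrast time-lapse images, collected and quantified every 2 h on IncuCyte.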

Series [8] has as its target T2, Serine/threonine-protein kinase PAK 6 (Homo sapiens, UniProt Q9NQU5). The experiment in a line: Inhibition of PAK6 (unknown origin).
In series [9] the target is Misshapen-like kinase 1 (Homo sapiens) (UniProt Q8N4C8). Briefly: Inhibition of MINK1 (unknown origin) at 1 uM.
Series [10] concerns the target T2, Serine/threonine-protein kinase PAK 6. The experiment in a line: Inhibition of PAK6 (unknown origin) at 0.1 uM.
Series [11] is described as follows: Antimigratory activity in human MDA-MB-436 cells assessed as reduction in wound density at >10 uM after 1 to 24 hrs by wound healing assay. The format is functional. Also noted: scale not given: the % may be the effect or the level left. The gist of the method: as §1
A short description of series [12]: Thermodynamic solubility of the compound. The format is physicochemical. As to conditions: read-out: Therm_solubility.
A short description of series [13]: Apparent permeability across apical to basolateral side in MDCK cells. It counts as ADME, cell-based, Canis lupus familiaris. Particulars: dog.
Series [14] concerns the target Serine/threonine-protein kinase PAK 5 (Homo sapiens, UniProt Q9P286). Briefly: Inhibition of PAK5 (unknown origin) at 0.1 uM.
For series [15], the target named is Mitogen-activated protein kinase kinase kinase kinase 5 (Homo sapiens) (UniProt Q9Y4K4). The experiment in a line: Inhibition of KHS1 (unknown origin) at 1 uM.
Series [16] in a line: Antiinvasive activity against human MDA-MB-436 cells assessed as reduction of wound density at 1 uM after 80 hrs by matrigel assay. The format is functional. Also noted: scale not given: the % may be the effect or the level left.
Series [17] in a line: Kinetic solubility of the compound. The format is physicochemical. Particulars: read-out: Kinetic_solubility.
A short description of series [18]: Lipophilicity, log D of the compound at pH 7.4. It counts as physicochemical. As to conditions: buffer.
Series [19] has as its system MDA-MB-436. Briefly: Antiinvasive activity against human MDA-MB-436 cells assessed as complete wound closure at 0.1 to 50 uM after 80 hrs by matrigel assay. It counts as functional, cell-based.
Series [20] deals with T3, Tyrosine-protein kinase JAK3 (Homo sapiens) (UniProt P52333).
T3 sequence (whole entry): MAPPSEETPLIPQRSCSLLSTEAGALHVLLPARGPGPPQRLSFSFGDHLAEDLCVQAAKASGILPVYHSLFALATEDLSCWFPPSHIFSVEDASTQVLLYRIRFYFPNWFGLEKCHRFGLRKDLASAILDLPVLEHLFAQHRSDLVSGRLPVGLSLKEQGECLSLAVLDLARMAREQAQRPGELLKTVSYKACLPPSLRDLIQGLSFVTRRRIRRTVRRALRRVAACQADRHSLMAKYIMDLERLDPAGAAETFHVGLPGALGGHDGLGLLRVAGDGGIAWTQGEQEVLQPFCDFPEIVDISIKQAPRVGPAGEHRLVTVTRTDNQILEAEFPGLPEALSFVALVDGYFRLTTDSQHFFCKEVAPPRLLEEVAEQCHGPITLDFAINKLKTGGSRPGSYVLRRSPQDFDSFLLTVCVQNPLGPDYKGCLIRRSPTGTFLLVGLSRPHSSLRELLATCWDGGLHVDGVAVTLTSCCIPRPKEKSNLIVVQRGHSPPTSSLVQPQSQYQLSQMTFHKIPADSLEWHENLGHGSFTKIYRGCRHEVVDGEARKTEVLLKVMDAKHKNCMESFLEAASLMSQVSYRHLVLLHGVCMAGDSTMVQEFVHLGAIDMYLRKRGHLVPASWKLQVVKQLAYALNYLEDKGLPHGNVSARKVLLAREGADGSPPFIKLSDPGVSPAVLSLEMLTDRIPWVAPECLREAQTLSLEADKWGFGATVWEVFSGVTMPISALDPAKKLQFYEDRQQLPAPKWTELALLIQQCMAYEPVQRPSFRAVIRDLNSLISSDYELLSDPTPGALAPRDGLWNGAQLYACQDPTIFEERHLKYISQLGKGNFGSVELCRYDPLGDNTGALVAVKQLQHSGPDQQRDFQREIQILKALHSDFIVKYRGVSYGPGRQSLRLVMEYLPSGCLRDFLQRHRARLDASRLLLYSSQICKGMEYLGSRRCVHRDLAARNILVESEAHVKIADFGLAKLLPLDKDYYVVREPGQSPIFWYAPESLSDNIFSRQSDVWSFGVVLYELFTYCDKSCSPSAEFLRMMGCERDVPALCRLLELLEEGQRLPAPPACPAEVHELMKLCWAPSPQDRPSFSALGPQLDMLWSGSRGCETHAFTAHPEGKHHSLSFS
The experiment in a line: Inhibition of JAK3 (unknown origin) at 1 uM.

Series [21] addresses Mitogen-activated protein kinase kinase kinase kinase 4 (Homo sapiens) (UniProt O95819). The experiment in a line: Inhibition of MAP4K4 (unknown origin) at 1 uM.
Series [22] is described as follows: Antiinvasive activity against human MCF10A cells harboring PIK3CA H1047R mutant assessed as reduction of wound density at 10 uM after 48 hrs by matrigel assay. It counts as functional, MCF-10A. Also noted: scale not given: the % may be the effect or the level left.

Each structure is given as a SMILES string. Converted amounts (≈) assume the structure as drawn. The source made the active and inactive calls. The rule behind the calls is not given here.

Sequence of Mitogen-activated protein kinase kinase kinase kinase 5 (Homo sapiens) (Q9Y4K4 whole entry, looked up): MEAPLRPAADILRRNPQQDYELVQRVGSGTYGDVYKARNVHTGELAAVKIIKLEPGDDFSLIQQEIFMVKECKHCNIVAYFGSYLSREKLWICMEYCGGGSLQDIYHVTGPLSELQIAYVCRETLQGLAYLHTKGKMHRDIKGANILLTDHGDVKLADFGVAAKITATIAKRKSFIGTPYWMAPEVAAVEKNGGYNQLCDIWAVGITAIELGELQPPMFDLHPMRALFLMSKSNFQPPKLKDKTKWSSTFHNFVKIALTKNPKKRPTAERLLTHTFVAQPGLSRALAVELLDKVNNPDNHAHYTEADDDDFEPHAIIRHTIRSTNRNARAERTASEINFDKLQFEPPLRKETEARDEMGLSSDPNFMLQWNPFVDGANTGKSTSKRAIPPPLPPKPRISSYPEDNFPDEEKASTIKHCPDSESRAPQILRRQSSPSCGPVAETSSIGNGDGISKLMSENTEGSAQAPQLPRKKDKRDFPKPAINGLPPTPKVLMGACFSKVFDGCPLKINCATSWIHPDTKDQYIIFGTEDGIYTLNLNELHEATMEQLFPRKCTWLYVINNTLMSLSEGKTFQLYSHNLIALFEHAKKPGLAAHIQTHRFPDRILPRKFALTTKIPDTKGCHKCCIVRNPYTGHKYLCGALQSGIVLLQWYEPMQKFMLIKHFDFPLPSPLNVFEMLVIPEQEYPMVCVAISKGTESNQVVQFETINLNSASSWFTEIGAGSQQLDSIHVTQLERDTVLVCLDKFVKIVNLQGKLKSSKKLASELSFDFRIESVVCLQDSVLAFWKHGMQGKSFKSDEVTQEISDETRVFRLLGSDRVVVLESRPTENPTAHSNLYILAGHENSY
Sequence of Mitogen-activated protein kinase kinase kinase kinase 4 (Homo sapiens) (O95819 2-1239 limits assumed): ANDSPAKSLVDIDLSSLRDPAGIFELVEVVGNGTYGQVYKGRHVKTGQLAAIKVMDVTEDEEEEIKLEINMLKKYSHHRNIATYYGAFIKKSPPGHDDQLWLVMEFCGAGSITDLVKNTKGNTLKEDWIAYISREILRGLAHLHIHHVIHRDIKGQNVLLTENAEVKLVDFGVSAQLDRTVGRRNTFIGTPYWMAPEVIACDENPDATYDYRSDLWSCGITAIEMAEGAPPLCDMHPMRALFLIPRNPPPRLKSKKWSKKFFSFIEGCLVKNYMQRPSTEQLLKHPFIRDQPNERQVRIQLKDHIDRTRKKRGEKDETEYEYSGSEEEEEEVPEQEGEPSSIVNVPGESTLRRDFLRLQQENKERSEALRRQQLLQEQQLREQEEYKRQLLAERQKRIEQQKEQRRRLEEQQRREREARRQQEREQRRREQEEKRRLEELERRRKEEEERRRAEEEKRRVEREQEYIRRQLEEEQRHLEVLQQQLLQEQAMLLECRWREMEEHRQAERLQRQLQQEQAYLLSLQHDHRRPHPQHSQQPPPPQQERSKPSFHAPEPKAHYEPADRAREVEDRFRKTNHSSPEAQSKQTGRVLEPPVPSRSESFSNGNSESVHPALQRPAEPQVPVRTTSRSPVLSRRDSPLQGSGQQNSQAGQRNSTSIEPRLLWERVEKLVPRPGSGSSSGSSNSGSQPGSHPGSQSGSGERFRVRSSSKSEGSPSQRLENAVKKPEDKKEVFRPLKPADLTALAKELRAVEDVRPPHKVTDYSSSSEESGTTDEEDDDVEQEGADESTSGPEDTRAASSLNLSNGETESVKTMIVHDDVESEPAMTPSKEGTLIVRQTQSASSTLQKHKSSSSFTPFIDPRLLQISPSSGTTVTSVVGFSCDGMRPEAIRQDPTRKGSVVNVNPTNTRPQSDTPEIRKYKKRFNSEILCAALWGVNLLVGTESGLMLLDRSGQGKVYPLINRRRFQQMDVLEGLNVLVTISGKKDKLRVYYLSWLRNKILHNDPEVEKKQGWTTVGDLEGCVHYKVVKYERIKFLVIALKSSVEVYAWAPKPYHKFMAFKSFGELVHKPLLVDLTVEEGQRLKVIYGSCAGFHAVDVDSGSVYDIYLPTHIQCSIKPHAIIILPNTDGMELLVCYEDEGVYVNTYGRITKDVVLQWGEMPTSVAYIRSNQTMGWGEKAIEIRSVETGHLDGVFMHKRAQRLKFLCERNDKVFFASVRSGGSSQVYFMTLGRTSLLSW
Sequence of Misshapen-like kinase 1 (Homo sapiens) (Q8N4C8 whole entry, looked up): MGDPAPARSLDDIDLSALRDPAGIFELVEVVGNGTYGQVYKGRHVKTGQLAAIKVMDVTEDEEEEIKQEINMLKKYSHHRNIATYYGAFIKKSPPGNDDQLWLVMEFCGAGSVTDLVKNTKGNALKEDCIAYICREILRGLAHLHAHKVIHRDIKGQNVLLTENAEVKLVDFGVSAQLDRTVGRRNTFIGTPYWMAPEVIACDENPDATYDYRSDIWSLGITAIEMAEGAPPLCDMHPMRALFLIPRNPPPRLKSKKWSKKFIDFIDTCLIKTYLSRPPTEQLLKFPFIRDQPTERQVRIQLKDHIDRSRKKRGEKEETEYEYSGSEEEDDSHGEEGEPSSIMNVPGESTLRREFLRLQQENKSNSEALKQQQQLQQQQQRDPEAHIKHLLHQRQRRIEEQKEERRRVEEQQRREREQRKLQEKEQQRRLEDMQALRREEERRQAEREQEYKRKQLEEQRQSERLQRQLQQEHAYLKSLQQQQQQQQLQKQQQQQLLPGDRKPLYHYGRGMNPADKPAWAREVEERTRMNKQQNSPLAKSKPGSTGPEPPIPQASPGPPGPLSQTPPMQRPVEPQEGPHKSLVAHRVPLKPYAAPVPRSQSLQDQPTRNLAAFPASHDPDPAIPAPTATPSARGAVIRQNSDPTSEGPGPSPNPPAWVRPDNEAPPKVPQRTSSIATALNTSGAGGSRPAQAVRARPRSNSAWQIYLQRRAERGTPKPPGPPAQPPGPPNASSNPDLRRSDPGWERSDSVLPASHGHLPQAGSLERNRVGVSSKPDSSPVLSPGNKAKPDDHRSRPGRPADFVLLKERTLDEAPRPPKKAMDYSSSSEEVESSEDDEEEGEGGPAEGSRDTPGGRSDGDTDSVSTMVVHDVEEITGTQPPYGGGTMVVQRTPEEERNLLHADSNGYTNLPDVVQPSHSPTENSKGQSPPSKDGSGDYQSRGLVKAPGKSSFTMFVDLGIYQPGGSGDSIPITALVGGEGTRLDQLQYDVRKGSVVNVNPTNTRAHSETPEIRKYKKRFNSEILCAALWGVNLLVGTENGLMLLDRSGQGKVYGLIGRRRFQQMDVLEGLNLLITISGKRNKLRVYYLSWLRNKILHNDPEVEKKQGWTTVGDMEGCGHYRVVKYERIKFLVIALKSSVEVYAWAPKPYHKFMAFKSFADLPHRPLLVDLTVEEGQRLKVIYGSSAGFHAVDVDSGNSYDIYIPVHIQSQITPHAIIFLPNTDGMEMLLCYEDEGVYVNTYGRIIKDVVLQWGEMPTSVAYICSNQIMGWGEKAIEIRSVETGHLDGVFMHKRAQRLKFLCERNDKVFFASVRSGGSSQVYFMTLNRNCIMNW
Sequence of Mitogen-activated protein kinase kinase kinase 14 (Homo sapiens) (Q99558 whole entry, looked up): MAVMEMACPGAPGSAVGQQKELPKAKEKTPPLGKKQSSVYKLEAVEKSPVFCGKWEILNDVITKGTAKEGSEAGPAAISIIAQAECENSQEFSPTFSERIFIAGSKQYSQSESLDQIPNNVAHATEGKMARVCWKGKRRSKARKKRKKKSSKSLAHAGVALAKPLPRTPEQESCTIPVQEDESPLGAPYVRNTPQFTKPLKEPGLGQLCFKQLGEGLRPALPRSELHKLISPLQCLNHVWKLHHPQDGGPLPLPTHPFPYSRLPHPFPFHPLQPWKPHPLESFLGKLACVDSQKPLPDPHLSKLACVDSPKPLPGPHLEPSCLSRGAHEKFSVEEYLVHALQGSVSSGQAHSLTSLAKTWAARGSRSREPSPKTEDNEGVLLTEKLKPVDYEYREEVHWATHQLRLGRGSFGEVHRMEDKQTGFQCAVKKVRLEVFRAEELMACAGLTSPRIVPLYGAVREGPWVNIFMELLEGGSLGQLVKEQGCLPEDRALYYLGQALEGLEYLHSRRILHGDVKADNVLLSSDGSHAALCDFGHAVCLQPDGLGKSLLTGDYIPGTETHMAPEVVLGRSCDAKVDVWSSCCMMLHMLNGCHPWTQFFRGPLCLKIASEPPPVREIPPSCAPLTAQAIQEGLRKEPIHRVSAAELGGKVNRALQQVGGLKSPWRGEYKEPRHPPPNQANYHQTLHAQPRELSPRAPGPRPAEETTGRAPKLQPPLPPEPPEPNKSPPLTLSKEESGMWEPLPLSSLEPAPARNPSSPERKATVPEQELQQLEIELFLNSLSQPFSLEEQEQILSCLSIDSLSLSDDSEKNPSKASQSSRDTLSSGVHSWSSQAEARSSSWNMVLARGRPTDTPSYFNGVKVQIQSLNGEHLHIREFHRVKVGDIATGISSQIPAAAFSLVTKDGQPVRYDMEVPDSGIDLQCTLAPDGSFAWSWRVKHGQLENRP
Sequence of Serine/threonine-protein kinase PAK 5 (Q9P286 whole entry, looked up): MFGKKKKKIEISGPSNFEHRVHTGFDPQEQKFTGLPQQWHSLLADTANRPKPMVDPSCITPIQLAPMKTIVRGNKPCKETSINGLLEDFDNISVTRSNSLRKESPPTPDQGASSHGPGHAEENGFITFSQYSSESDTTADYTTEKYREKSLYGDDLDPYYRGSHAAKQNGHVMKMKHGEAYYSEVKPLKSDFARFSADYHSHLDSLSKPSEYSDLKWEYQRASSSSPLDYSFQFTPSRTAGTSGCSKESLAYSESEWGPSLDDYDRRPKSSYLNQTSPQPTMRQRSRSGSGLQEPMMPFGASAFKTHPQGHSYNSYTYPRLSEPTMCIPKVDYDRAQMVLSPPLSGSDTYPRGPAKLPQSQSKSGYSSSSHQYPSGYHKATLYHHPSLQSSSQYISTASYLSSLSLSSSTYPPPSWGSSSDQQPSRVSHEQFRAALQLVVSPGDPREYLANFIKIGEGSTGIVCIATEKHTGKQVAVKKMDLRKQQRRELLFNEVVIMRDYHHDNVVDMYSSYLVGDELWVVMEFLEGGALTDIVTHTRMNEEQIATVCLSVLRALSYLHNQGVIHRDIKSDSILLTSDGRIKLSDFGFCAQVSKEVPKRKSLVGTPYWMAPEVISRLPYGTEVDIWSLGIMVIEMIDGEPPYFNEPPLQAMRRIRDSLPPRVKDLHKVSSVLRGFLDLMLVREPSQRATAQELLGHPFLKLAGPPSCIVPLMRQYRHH

One may read the inhibition as the change of the read-out against control, counted positive when it falls. Usually IC50 stands for the midpoint of a concentration-inhibition curve. In general, Papp A→B refers to the apparent permeability from the apical to the basolateral side of a cell layer. By logD is commonly meant the decadic logarithm of the distribution of all forms, ionised or not, between an organic phase and buffer at a given pH. For `COCCNc1nc2ccc(C#CC3(O)CCCCC3)cc2n1-c1ccnc(N)n1`, the inhibition was above 60% in series [1]; 46% in series [2]; 5% in [9]; above 60% in series [10]; above 60% in series [14]; 14% in series [15]. Moreover, the inhibition was -1% in series [20] and -4% in series [21]. In addition, the results for the IC50 in series [3], in series [6] and in series [8] were 7.5 nM, above 10 µM and 36 nM, respectively. For the same molecule, the Activity in series [4] was 50%; in the series with MDA-MB-436 [5], “Dose-dependent effect”; in series [7], 50%; in series [11], 50%; in series [16], 50%; in series [22], 50%. Further, the solubility thermodynamic in series [12] came to 6.3 µM (≈ 2.56 µg/mL). In series [13], the apical-to-basolateral permeability (Papp A→B) amounted to 22.2 ×10⁻⁶ cm/s. Also, the solubility kinetic in series [17] amounted to 30 µM (≈ 12.2 µg/mL). The molecule also registered a logD in [18] of 3.6. The result in the series on MDA-MB-436 [19] was inactive.

(Values after ChEMBL document CHEMBL3124809, “Back pocket flexibility provides group II p21-activated kinase (PAK) selectivity for type I 1/2 kinase inhibitors” (J Med Chem, 2014).)
